Compounds with a hit are over-represented: about 5.5% of the library has one in this group of screens.
Yeast lifespan up: compounds extending yeast replicative lifespan, primary screen, S. cerevisiae, OD615 | S. cerevisiae growth with nicotinamide; deaD strain in restrictive glucose medium | inhibition of the nicotinamide effect, % at 10 µM | 130,000 tested, 0.68% active | AID 775, 2007;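 active = inhibition above a set limit, placed 3 SD over the median of all compounds, cut at about 26% in these data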;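 note: 0% = nicotinamide-treated wells and 100% = cells grown without nicotinamide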
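Assay system: DeaD-strain S. cerevisiae. Medium: CSMM-D glucose medium, restrictive. Reagent: nicotinamide, 1.5 mM, co-present with compound. Compound: 10 µM single point, 0.25% DMSO. Schedule: culture preincubation 4 h, compound exposure 48 h, both 30 °C. Detection: absorbance at 615 nm.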
WT yeast gro inh: growth inhibition of WT strain, primary screen, mitochondrial fusion inhibitor project, WT and mutant strains, chemical genetic | 190,000 tested, 2.1% active | AID 1362, 2008 | mitochondrial fusion phenotypic screen | inhibition, % at 10 µM; in the data active = inhibition above about 58%; tested in S. cerevisiae
KCC2 mod: KCC2 cotransporter modulators, thallium flux, primary screen, cell-based, HEK293 KCC2, FluoZin-2 fluorescence, MLSMR | Solute carrier family 12 member 5 (Homo sapiens), Q9H2X9 | KCC2 cells, thallium flux FluoZin-2 fluorescence | 190,000 tested, 2.2% active | B-score of Tl+ flux slope (higher = more flux/activation; lower = inhibition) at 10 µM;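 active = thallium flux slope and its plate-corrected score both differing from the plate sample mean at a set confidence after two filtering rounds, in either direction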;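 note: slope of fluorescence scaled to starting intensity during 10 to 20 s after thallium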
Target sequence (Q9H2X9 whole entry, looked up): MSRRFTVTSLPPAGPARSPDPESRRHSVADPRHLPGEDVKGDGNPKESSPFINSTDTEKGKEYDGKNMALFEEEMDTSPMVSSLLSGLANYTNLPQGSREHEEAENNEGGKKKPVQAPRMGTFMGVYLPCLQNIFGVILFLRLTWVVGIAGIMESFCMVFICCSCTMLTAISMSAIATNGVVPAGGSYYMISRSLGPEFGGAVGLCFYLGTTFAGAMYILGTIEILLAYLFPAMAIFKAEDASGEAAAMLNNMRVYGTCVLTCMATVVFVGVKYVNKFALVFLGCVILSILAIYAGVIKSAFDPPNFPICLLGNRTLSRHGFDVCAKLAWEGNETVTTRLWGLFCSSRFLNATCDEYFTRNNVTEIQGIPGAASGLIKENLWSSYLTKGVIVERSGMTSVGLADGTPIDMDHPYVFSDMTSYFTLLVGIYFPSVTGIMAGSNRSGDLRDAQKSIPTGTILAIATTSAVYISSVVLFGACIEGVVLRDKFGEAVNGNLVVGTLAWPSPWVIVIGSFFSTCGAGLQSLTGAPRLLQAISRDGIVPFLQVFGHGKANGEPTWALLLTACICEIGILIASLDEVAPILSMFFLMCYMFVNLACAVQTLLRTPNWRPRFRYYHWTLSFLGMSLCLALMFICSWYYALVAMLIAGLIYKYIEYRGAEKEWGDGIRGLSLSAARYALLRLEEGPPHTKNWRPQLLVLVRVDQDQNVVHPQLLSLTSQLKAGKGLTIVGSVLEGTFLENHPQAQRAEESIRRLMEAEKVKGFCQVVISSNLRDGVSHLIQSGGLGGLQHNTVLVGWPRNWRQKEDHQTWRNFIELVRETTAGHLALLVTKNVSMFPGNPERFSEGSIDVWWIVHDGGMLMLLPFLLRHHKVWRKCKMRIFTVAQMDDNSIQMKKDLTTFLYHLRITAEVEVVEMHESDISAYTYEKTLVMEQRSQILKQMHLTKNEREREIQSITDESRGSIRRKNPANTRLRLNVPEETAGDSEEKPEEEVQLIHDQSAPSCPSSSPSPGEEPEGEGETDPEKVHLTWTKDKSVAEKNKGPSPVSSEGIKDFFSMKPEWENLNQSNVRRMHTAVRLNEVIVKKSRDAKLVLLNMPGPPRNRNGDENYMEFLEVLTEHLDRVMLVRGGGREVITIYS
RAM inhibit: inhibitors of the yeast RAM network, primary screen, dse1pr::URA3 reporter, 5-FOA selection. S. cerevisiae dse1pr::URA3 reporter, 5-FOA growth OD615, 2 d; analog-sensitive cbk1-as2 kinase mutant strain. inhibition, % at 50 µM. 190,000 tested, 1.8% active. AID 868, 2007;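 active = inhibition above a set limit, 3 SD over mean compound inhibition, cut at about 8.4% in these data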;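 note: 0% = DMSO-only wells with no growth and 100% = 10 µM 1-NA-PP1 full growth; inhibition rescues growth on 5-FOA so higher OD means more RAM inhibition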
BB579 growth dn: growth inhibitors of yeast BB579 in restrictive medium, primary screen, yeast lifespan-shortening project, S. cerevisiae | OD615, 48 h | inhibition, % at 10 µM | AID 804, 2007 | 140,000 tested, 0.51% active;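 active = inhibition above a set limit, 3 SD over the mean compound inhibition, cut at about 44% in these data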
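test system = yeast BB579 (DeaD) | buffer or medium = restrictive CSMM-D medium | doses = single compound dose of 10 µM, 0.25% DMSO final | times = 4 h preincubation and 48 h exposure at 30 °C | technique = culture absorbance at 615 nm | benchmarks = amphotericin B 10 µg/mL, positive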
The depositor's hits bear a star; nt = no result given.

SMILES | Yeast lifespan up | WT yeast gro inh | KCC2 mod | RAM inhibit | BB579 growth dn
CCCOc1ccc(-c2csc(N)n2)cc1[N+](=O)[O-] | -5.2 | 75.8* | -1.01 | -1.1 | -11.8
COc1ccc(-c2ccccc2)cc1NCc1ccc(OC)c(OC)c1 | -1.8 | 39.4 | -0.0221 | 3.9 | -3.3
CC(C)c1nnc(NC(=O)c2cccc(NC(=O)C(F)(F)F)c2)s1 | nt | 7.7 | 0.594 | 2.3 | nt
CCOC(=O)C1=C(C)Nc2ccccc2N=C1NC(=O)c1ccc(Cl)c(S(=O)(=O)N2CCCC2)c1 | nt | -0.7 | -1.19 | 8.7* | nt
NC(N)=Nc1nc(C2COc3ccccc3O2)cs1 (configuration not stated) | -0.1 | 16.0 | -0.0397 | 1.1 | -24.3
CCOc1cccc(-c2nnc3sc(C4CCCCC4)nn23)c1 | -11.0 | 71.2* | nt | 0.4 | 7.3
Clc1cccc(Cl)c1CSc1cc2c(nn1)-c1ccccc1CC2 | -5.5 | 34.9 | nt | 7.4 | -17.6
CC(=O)c1c(C)[nH]c(C(=O)OC(C)C(=O)Nc2cc(S(=O)(=O)N3CCCCC3)ccc2Cl)c1C (configuration not stated) | 4.8 | 0.2 | 0.0122 | 7.5 | -26.5
C(=Nc1ccc(N2CCOCC2)cc1)c1c[nH]c2ccccc12 | nt | nt | -0.955 | nt | nt
O=C(c1ccc(Cl)cc1)N1CCN(c2ccc(F)cc2)CC1 | nt | 70.7* | 0.0372 | -1.4 | -47.6
O=C(O)Cc1ccc(C(=O)c2ccccc2F)s1 | -8.9 | -17.9 | nt | -0.1 | -19.4
Cc1cc(O)c(/C=N/Nc2ccc(Cl)cc2)c(=O)o1 | -28.1 | 8.1 | -0.0361 | 2.5 | 96.7*
Cc1cc(=O)oc(C)c1C(=O)Nc1ccc2nsnc2c1 | -25.3 | 94.1* | nt | 2.1 | -24.9
Cc1cc(NCCCn2ccnc2)n2nc(C)c(-c3ccc(Cl)cc3)c2n1 | -14.8 | 64.5* | 1.37 | 5.4 | -21.7
Oc1ccc(N=Nc2cccc(Cl)c2)cc1C=Nc1ccc(N2CCOCC2)cc1 | -6.7 | 21.9 | -0.138 | -0.1 | 79.2*
Cc1nonc1C(=O)N/N=C/c1ccc(O)cc1O | nt | 5.4 | 0.65 | 0.0 | nt
CC(C)OC(=O)CSc1nc(Cc2ccccc2)nc2ccccc12 | nt | 13.6 | -1.17 | 4.5 | nt
COc1ccc(NC2=NC(=S)N(c3ccc(C)cc3)C23CCCCC3)cc1 | -11.0 | 7.2 | nt | 6.9 | -50.5
O=c1c2ccccc2nnn1Cc1ccccc1Cl | nt | -5.6 | -1.04 | 2.3 | nt
CCOC(=O)CSC1=NC(=O)/C(=C/c2ccc(OC)cc2)S1 | 56.6* | 18.2 | 0.215 | 0.8 | -4.8
CC(=S)c1c(C)cc2cc(C)ccn12 | -1.7 | 1.1 | -0.609 | 3.8 | -20.9
S=c1nc(-c2ccccc2)[nH]c2ccccc12 | nt | 4.8 | 39.6* | 0.4 | nt
NC(=O)C1CCN(CC(=O)Nc2ccccc2N2CCOCC2)CC1 | nt | nt | -0.191 | nt | nt
Cc1ccc(NC(=O)CCNS(=O)(=O)c2cccc3nonc23)cc1Cl | nt | 5.3 | -0.875 | 4.5 | nt
Cc1n[nH]c(=S)n1Cc1ccccc1 | nt | nt | 0.307 | nt | nt
SMILES | Yeast lifespan up | WT yeast gro inh | KCC2 mod | RAM inhibit | BB579 growth dn
NNC(=O)c1cccc(O)c1 | -1.7 | 1.1 | 0.841 | 1.4 | -33.5
Clc1ccc(C2=Nn3c(nnc3-c3cc(-c4ccccc4)n[nH]3)SC2)cc1 | -16.5 | 96.5* | nt | 9.1* | -71.5
CCc1ccccc1NCC(=O)Nc1ccc(Cl)c(C(F)(F)F)c1 | -6.5 | 79.8* | 0.227 | 4.5 | 32.3
CN(C)c1nc(N(C)C)nc(N(C#N)CCOc2ccccc2)n1 | nt | 15.7 | nt | 9.8* | -45.8
OCC1(Cc2cccc(C(F)(F)F)c2)CCN(Cc2cc(F)cc(F)c2)CC1 | nt | 69.3* | -0.344 | 0.6 | nt
C=CCNC(=S)NNC(=O)COc1ccc(Cl)cc1Cl | -1.0 | 67.8* | 3.72 | 0.4 | -34.9
C[C@H](N)c1nnc(SCc2c(Cl)cccc2Cl)o1 | 3.1 | 9.4 | nt | 0.9 | -32.0
Clc1ccc(N/N=C/c2cccnc2)cc1 | -6.8 | 59.4* | -0.737 | -1.9 | 65.6*
Cc1ccc(NC(=O)c2oc3ccc(S(=O)(=O)N4CCOCC4)cc3c2C)c(C)c1 | nt | -7.7 | 1.27 | 9.4* | nt
COc1ccc(NC(=O)CSc2nnc(-c3ccncc3)n2C)cc1 | nt | -3.7 | 0.498 | 2.6 | nt
CCCOc1ccc(C(=O)CCN2CCN(C(=O)OCC)CC2)cc1 | nt | -2.3 | -0.589 | -0.4 | nt
COc1cc(C2Nc3cccc4cccc(c34)N2)cc(OC)c1O | 6.6 | 29.5 | nt | 9.3* | -30.0
CCOC(=O)c1sc(=S)n(-c2cc(F)ccc2F)c1N | -9.9 | 12.1 | nt | 0.0 | 45.2*
Cc1cc(NS(=O)(=O)c2ccc(NC(=S)NC(=O)c3cccnc3)cc2)no1 | nt | -14.7 | 2.41 | 9.3* | nt
CC(C)CN(C(=O)CN1CCN(c2ccc([N+](=O)[O-])cc2)CC1)c1c(N)n(CC(C)C)c(=O)[nH]c1=O | nt | -1.9 | 0.201 | 1.6 | nt
CCOc1c(Br)cc(/C=C2/SC(=O)N(CC(=O)N3CCCC3)C2=O)cc1OC | -9.5 | -13.6 | nt | 1.4 | -0.5
CCCCOc1cccc(-c2cc(C(=O)NNC(=S)NCC)c3ccccc3n2)c1 | -8.4 | -7.8 | -0.758 | 4.2 | -26.1
COc1ccccc1Nc1nc(-c2sc(NC(=O)c3ccccc3)nc2C)cs1 | -27.5 | 9.6 | 1.1 | 0.8 | -27.5
CCOC(=O)c1c(NC(=O)C(C)Sc2cccc[n+]2[O-])sc2c1CCN(Cc1ccccc1)C2 (configuration not stated) | 4.8 | 20.2 | -1.15 | -0.2 | 91.0*
Cc1ccc(C)c(Nc2nc3c(S(=O)(=O)c4ccccc4)nnn3c3ccccc23)c1 | 1.8 | 6.8 | 0.282 | 8.4* | -37.8
O=C(Nc1csnn1)c1csnn1 | nt | nt | -0.406 | nt | nt
CCCCCCCOc1ccc(-c2ccc(C#N)cn2)cc1 | -2.1 | 14.8 | -1.19 | 10.4* | -11.6
CCCCCn1c(CN2CCN(c3cccc(Cl)c3)CC2)nc2c1c(=O)n(C)c(=O)n2C | nt | nt | 0.38 | nt | nt
NC(=O)CN(c1ccc(Cl)cc1)S(=O)(=O)c1ccccc1 | 0.9 | -7.3 | 0.293 | 1.2 | -29.2
O=C(OCc1nnc(-c2ccccc2)o1)c1ccc(S(=O)(=O)NCc2ccco2)cc1 | -8.6 | -1.1 | nt | 2.0 | -53.9
CCN(CC)S(=O)(=O)c1cccc(-n2c(O)c(C=Nc3ccccc3C(=O)O)c3ccccc3c2=O)c1 | nt | nt | -1.88 | nt | nt

Assay outcomes: PubChem BioAssay, several laboratories
